According to ChEMBL document CHEMBL1955778, “Design and synthesis of novel 7-aminoquinazoline derivatives: antitumor and anticonvulsant activities” (Bioorg Med Chem Lett, 2012):

Legend:
[1] = species on record: Mus musculus; test: Protective index, ratio of TD50 for mouse to ED50 for pentylenetetrazol-induced seizure in mouse; format: functional
How it was run: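 Mice. Index is TD50/ED50. TD50 is the dose causing minimal neurological toxicity in 50% of mice in the Chimney test. ED50 is the dose protecting 50% of mice against pentylenetetrazole-induced seizures. Both are estimated from testing at several doses.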

[2] = Toxicity in ip dose mouse assessed as mortality; format: organism-based; conditions: in vivo
How it was run: (§1)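 In mice, LD50 is the dose causing 50% mortality. ED50 is the dose protecting 50% of mice against pentylenetetrazole-induced seizures. Therapeutic index = LD50/ED50.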

[3] = Therapeutic index, ratio of LD50 for mouse to ED50 for pentylenetetrazol-induced seizure in mouse; format: organism-based; conditions: in vivo, read-out: Ratio LD50/ED50; how it was run: as §1
[4] = Neurotoxicity in ip dosed mouse assessed as impaired motor coordination administered 30 mins prior to test by chimney test; format: toxicity, organism-based; conditions: in vivo
How it was run: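 Mice, Chimney test. TD50 is the dose that produces minimal neurological toxicity (impaired motor coordination) in 50% of animals, estimated from testing at several doses.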

[5] = tested on: Mus musculus; test: Anticonvulsant activity in ip dosed mouse assessed as protection against pentylenetetrazol-induced seizure administered 30 min prior to pentylenetetrazol-challenge measured after 60 mins; format: functional
How it was run: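 Mice received several doses for quantification. ED50 taken as the dose protecting 50% of mice against pentylenetetrazol-induced seizures.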

[6] = tested on: Mus musculus; test: Anticonvulsant activity in mouse assessed as protection against maximal electroshock-induced seizure at 1.4 mmol/kg, ip administered 30 min prior to maximal electroshock-challenge measured after 60 mins relative to control; format: functional
[7] = tested on: Mus musculus; test: Anticonvulsant activity in mouse assessed as protection against picrotoxin-induced seizure at 1.4 mmol/kg, ip administered 30 min prior to picrotoxin-challenge measured after 60 mins relative to control; format: functional
[8] = tested on: Mus musculus; test: Anticonvulsant activity in mouse assessed as protection against strychnine-induced seizure at 1.4 mmol/kg, ip administered 30 min prior to strychnine-challenge measured after 60 mins relative to control; format: functional
[9] = tested on: Mus musculus; test: Anticonvulsant activity in mouse assessed as protection against pentylenetetrazol-induced seizure at 1.4 mmol/kg, ip administered 30 min prior to pentylenetetrazol-challenge measured after 60 mins relative to control; format: functional

Cc1ccccc1-n1c(C)nc2ccccc2c1=O [METHAQUALONE]
Ratio TD50/ED50 [1]: 1.14
LD50 [2]: 2000 µmol/kg
selectivity ratio [3]: 1.4
TD50 at 0.5 h [4]: 1600 µmol/kg
ED50 [5]: 1400 µmol/kg
Activity [6]: 100%
Activity [7]: 50%
Activity [8]: 0%
Activity [9]: 100%
